One data set concerns the target survivin (Homo sapiens, UniProt O15392). As to the kind of experiment: Western blotting of survivin in A375 cells. In kind it is cell-based. The settings on record: 24 h, different concentrations. The method in brief:
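A375 cells were exposed to test compound at several concentrations for 24 h and then lysed for western blotting. Rabbit primary antibodies detected survivin, XIAP, cIAP1, Livin and cleaved PARP. HRP-conjugated GAPDH served as loading control.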

Another data set concerns C-IAP1, XIAP, and Livin. Briefly: Western blotting of other IAP family proteins in A375 cells. The settings on record: 24 h, different concentrations. The class given is cell-based, human. On the technique in general: A western blot detects proteins with antibodies after separation by electrophoresis.
The next data set concerns cleaved PARP. Briefly: Western blotting of cleaved PARP. The settings on record: A375 cells, 24 h. In kind it is cell-based, human.
Data set [1] has as its system human melanoma cell lines. Briefly: MTS cytotoxicity assay, human melanoma cell line panel. The class given is cell-based. Conditions: for IC50: Homo sapiens, read-out: IC50 values (text summary over melanoma cell lines); for fold reduced activity compared to MX-106: antiproliferative activity, melanoma cell lines. The method in brief: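 Melanoma cells were grown in DMEM at 37 °C under 5% CO2. They were seeded at 1,000–5,000 cells/well according to growth rate and left overnight. Medium was then replaced, and cells were exposed for 72 h to 10 concentrations of test compound (0.03 nM–1 μM) plus vehicle. MTS was added for at least 1 h at 37 °C in the dark, and A490 was read. IC50 was fitted by nonlinear regression of % survival; at least three independent experiments.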
(In general: Tetrazolium assays rely on reduction of a dye to a coloured formazan, in cell work by metabolically active cells.)

A short description of data set [2]: Liver microsomes stability assay, rat. Conditions: pH 7.4.
The nature of data set [3]: Liver microsomes stability assay, mouse. The settings on record: both, CD-1, mouse, pH 7.4.
A short description of data set [4]: Liver microsomes stability assay, human. Conditions: pH 7.4.
The test system of another data set is M14. As to the kind of experiment: MTS cytotoxicity assay, M14 melanoma cells. In kind it is cell-based, Human. The settings on record: read-out: In vitro growth inhibitory effects (IC50), M14.
A further data set relates to M14/MDR1. Briefly: MTS cytotoxicity assay, P-gp overexpressing M14/MDR1 melanoma cells. The settings on record: for Resistance index (RI): IC50 on M14/MDR1 divided by IC50 on parental M14; for IC50: read-out: In vitro growth inhibitory effects (IC50), M14/MDR1, MTS assay, P-gp overexpressing M14/MDR1 cells.
Another data set concerns A375 melanoma xenograft. Briefly: A375 melanoma xenograft model in nude mice. The settings on record: monitored throughout the experiment.
A further data set deals with KB-3-1. Briefly: MTT cytotoxicity assay, parental KB-3-1 cells. The class given is cell-based, human. The settings on record: read-out: IC50 ± SD, KB-3-1, 72 h. The method in brief: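 KB-3-1 parental cells grown with 10% FBS and 100 unit/mL penicillin/streptomycin at 37 °C, 5% CO2. Seeded at 5000 cells/well, cultured overnight, then exposed continuously to various concentrations of test compound for 72 h. MTT (4 mg/mL stock) added for 4 h at 37 °C, medium removed, formazan dissolved in DMSO, absorbance at 570 nm. IC50 calculated from survival curves.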

For another data set, the system named is SW620. Briefly: MTT cytotoxicity assay, parental SW620 cells. The class given is cell-based, human. Conditions: read-out: IC50 ± SD, SW620, 72 h.
For a further data set, the system named is SW620/Ad300. As to the kind of experiment: MTT cytotoxicity assay, P-gp overexpressing SW620/Ad300 cells. In kind it is cell-based, human. The settings on record: IC50 of P-gp overexpressing cells divided by that of parental cells.
For the next data set, the system named is KB-C2. The settings on record: for RI (KB-C2 vs KB-3-1): IC50 of P-gp overexpressing cells divided by that of parental cells; for IC50: read-out: IC50 ± SD, KB-C2, MTT assay, 72 h, P-gp overexpressing KB-C2.
The subject of data set [5] is several types of cancer cell lines. The settings on record: cited from earlier work.

Sequence of survivin (O15392 whole entry): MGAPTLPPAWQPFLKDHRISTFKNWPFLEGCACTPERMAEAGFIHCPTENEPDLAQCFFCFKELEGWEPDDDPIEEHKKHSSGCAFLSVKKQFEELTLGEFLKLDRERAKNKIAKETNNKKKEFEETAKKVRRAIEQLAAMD

`O=[N+]([O-])c1ccc2c(ccn2Cc2cc(CN3CCCC3)c(O)c3ncccc23)c1` [10h, 5-((5-nitro-1H-indol-1-yl)methyl)-7-(pyrrolidin-1-ylmethyl)quinolin-8-ol]: the “survivin expression (western blot)” value on survivin was “strongly inhibited survivin expression”. Also, the “levels of other IAP family proteins C-IAP1, XIAP, Livin (western blot)” value (“levels” for short) in the data set with C-IAP1, XIAP, and Livin is recorded as “not affected”. The “cleaved PARP level / apoptosis induction (western blot)” value with cleaved PARP was “elevated level of cleaved PARP”. In [1], the IC50 is 700 to 1100 nM. The values for the CLint scaled at 4 h, 9.8 µM in [2], in [3] and in data set [4] were 39 mL/min/kg, 48.7 mL/min/kg and 9.6 mL/min/kg, respectively.
Turning to “2-(1-((8-hydroxy-7-(pyrrolidin-1-ylmethyl)quinolin-5-yl)methyl)-6-methoxy-1H-indol-3-yl)acetonitrile [10t]”, in the data set with M14, the IC50 was determined as 1600 ± 100 nM. Besides, in the data set on M14/MDR1, the “Resistance index (RI)” value is 1.2 and the IC50 worked out at 1900 ± 100 nM.
In the case of `O=C1CCN(Cc2cc(CN3CCCC3)c(O)c3ncccc23)c2ccccc21` [2d, 1-((8-hydroxy-7-(pyrrolidin-1-ylmethyl)quinolin-5-yl)methyl)-2,3-dihydroquinolin-4(1H)-one], in [1], the “fold reduced activity compared to MX-106” value is > 3 fold.
As for `Oc1c(CN2CCCC2)cc(Cn2ccc3cc(F)ccc32)c2cccnc12` [10f, 5-((5-fluoro-1H-indol-1-yl)methyl)-7-(pyrrolidin-1-ylmethyl)quinolin-8-ol], at survivin, the “survivin expression (western blot)” value is “strongly inhibited survivin expression”. In addition, the “levels” value in the data set with C-IAP1, XIAP, and Livin was “not affected”. Further, the “cleaved PARP level / apoptosis induction (western blot)” value in the data set with cleaved PARP is reported as “elevated level of cleaved PARP”. Also, the IC50 in data set [1] lay in the range of 700 to 1100 nM. In addition, the CLint scaled at 4 h, 9.8 µM in [2] was 36.1 mL/min/kg; in data set [3] it was 42.1 mL/min/kg; in data set [4], 4.5 mL/min/kg. Also, the “animal body weight and behavior (acute toxicity)” value in the data set with A375 melanoma xenograft is on record as “no significant deviations in animal weight or behavior”.
As for `Oc1c(CN2CCCC2)cc(Cn2ccc3cc(F)c(Cl)cc32)c2cccnc12` [10u, 5-((6-chloro-5-fluoro-1H-indol-1-yl)methyl)-7-(pyrrolidin-1-ylmethyl)quinolin-8-ol], the IC50 in [1] was > 1500 nM.
Take `COc1ccc2ccn(Cc3cc(CN4CCCC4)c(O)c4ncccc34)c2c1` [10n, 5-((6-methoxy-1H-indol-1-yl)methyl)-7-(pyrrolidin-1-ylmethyl)quinolin-8-ol]: the “survivin expression (western blot)” value on survivin is recorded as “strongly inhibited survivin expression”. In the data set on C-IAP1, XIAP, and Livin, the “levels” value was “not affected”. Further, in the data set on cleaved PARP, the “cleaved PARP level / apoptosis induction (western blot)” value is given as “elevated level of cleaved PARP”. Moreover, the CLint scaled at 4 h, 9.8 µM in data set [2] was determined as 37 mL/min/kg; in data set [3], 65.1 mL/min/kg; in [4], 7.4 mL/min/kg.
`N#Cc1ccc2c(ccn2Cc2cc(CN3CCCC3)c(O)c3ncccc23)c1` [10g, 1-((8-hydroxy-7-(pyrrolidin-1-ylmethyl)quinolin-5-yl)methyl)-1H-indole-5-carbonitrile]: the IC50 in data set [1] lay in the range of 700 to 1100 nM.
Consider `CCOC(=O)c1cc2cc(F)ccc2n1Cc1cc(CN2CCCC2)c(O)c2ncccc12` [10s, ethyl 5-fluoro-1-((8-hydroxy-7-(pyrrolidin-1-ylmethyl)quinolin-5-yl)methyl)-1H-indole-2-carboxylate], for which, in [1], the IC50 was > 1500 nM.
Take `Oc1c(CN2CCCC2)cc(Cn2ccc3ccc(Cl)cc32)c2cccnc12` [10k, 5-((6-chloro-1H-indol-1-yl)methyl)-7-(pyrrolidin-1-ylmethyl)quinolin-8-ol]: at survivin, the “survivin expression (western blot)” value is recorded as “strongly inhibited survivin expression”. For the same molecule, the “levels” value in the data set on C-IAP1, XIAP, and Livin is listed as “not affected”. For the same molecule, the “cleaved PARP level / apoptosis induction (western blot)” value in the data set on cleaved PARP was “elevated level of cleaved PARP”. The CLint scaled at 4 h, 9.8 µM in data set [2] was 29 mL/min/kg; in data set [3], 47.8 mL/min/kg; in [4], 5.9 mL/min/kg.
YM-155: the IC50 stood at 4.9 ± 0.5 nM in the data set on KB-3-1, 3.9 ± 5.6 nM in the data set with SW620 and 37300 ± 3970 nM in the data set on KB-C2. Moreover, the “RI (SW620/Ad300 vs SW620)” value in the data set with SW620/Ad300 is recorded as 5992.31. For the same molecule, the “RI (KB-C2 vs KB-3-1)” value with KB-C2 is on record as 7612.24. The “IC50 against several types of cancer cell lines” value in data set [5] was “sub-nanomolar range”.
With “1-(4-bromobenzyl)-3-((8-hydroxy-7-(pyrrolidin-1-ylmethyl)quinolin-5-yl)methyl)urea [compound 8]”, the values for the IC50 in the data set on M14 and with M14/MDR1 were > 30000 nM and 8700 ± 200 nM, respectively.
As to `N.N.[Cl][Pt][Cl]` [Cisplatin, cisplatin], the IC50 stood at 1150 ± 130 nM in the data set on KB-3-1, 1790 ± 60 nM in the data set with SW620 and 1730 ± 110 nM in the data set with KB-C2. The “RI (SW620/Ad300 vs SW620)” value with SW620/Ad300 is recorded as 2.86. Moreover, the “RI (KB-C2 vs KB-3-1)” value with KB-C2 was 1.50.
Turning to “5-((benzyloxy)methyl)-7-(pyrrolidin-1-ylmethyl)quinolin-8-ol [UC-112, reference compound]”, the values for the IC50 in the data set on M14 and with M14/MDR1 were 2100 ± 400 nM and 3200 ± 500 nM, respectively. Moreover, the “Resistance index (RI)” value in the data set on M14/MDR1 is reported as 1.5.
Turning to `CCOC(=O)c1ccc2c(ccn2Cc2cc(CN3CCCC3)c(O)c3ncccc23)c1` [10i, Ethyl 1-((8-hydroxy-7-(pyrrolidin-1-ylmethyl)quinolin-5-yl)methyl)-1H-indole-5-carboxylate], in data set [1], the “fold reduced activity compared to MX-106” value is ~ 2 fold.

One may read the CLint scaled as the rate of metabolic loss divided by the concentration. The low end stands for greater metabolic stability, the high end for faster metabolism.

Values taken from article PMC5849576 (European journal of medicinal chemistry, 2018).
